ChEMBL document CHEMBL1130202, “Biologically active heteroarotinoids exhibiting anticancer activity and decreased toxicity” (J Med Chem, 1997)
Active and inactive are the calls of the source. The calls are words filed in the database; no cut-off is given here.

Key:
Mus musculus [1] = organism: Mus musculus; assay: Enlarged lymph in gross pathological observations in mice with hypervitaminosis A at low dose with gross observations/total number of mice in group; 6/16; type: functional, organism-based
Mus musculus [2] = organism: Mus musculus; assay: Effect of compound on white blood cells levels in mice at mid dose 1 on day 65; type: functional
Summary of the method: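 Male B6D2F1 mice were gavaged daily with compound in corn oil at low, mid 1, mid 2 or high dose. Serum triglycerides and circulating white blood cells were measured on the stated day (8, 29, 36, 65). Values are group mean ± SD expressed as % relative to corn-oil vehicle, with significance at p ≤ 0.05.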

Mus musculus [3] = organism: Mus musculus; assay: Effect of compound on serum Alkaline phosphatase levels in mice at mid dose 2 on day 29; type: functional
Summary of the method: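 Male B6D2F1 mice dosed daily by oral gavage in corn oil at low, mid 1, mid 2 or high dose. Blood sampled on set days (8, 29, 36, 65) for clinical chemistry, serum alkaline phosphatase and triglycerides. Group mean ± SD reported as % relative to vehicle 1; significance p < 0.05 versus corn oil vehicle.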

Mus musculus [4] = organism: Mus musculus; assay: Enlarged lymph in gross pathological observations in mice with hypervitaminosis A at mid dose 2 with gross observations/total number of mice in group; 8/16; type: functional, organism-based
Mus musculus [5] = organism: Mus musculus; assay: Enlarged spleen in Gross pathological observations in mice with hypervitaminosis A at high dose with gross observations/total number of mice in group; 4/16; type: functional, organism-based
Mus musculus [6] = organism: Mus musculus; assay: Compound toxicity determined by total dose to termination (day 25/65) in low dose; type: functional
Summary of the method: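 Male B6D2F1 mice given daily oral gavage in corn oil; dosages increased during the study (day 30 or day 51 depending on compound). Cumulative dose in mg/kg administered up to termination (day 65, or day 25 for TTNPB 0.01/0.05 mg/kg/day groups).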

Mus musculus [7] = organism: Mus musculus; assay: Compound toxicity determined by total dose to termination (day 25/65) in mid dose 2; type: functional
Mus musculus [8] = organism: Mus musculus; assay: Effect of compound on adrenal to body weight ratios in mice at high dose on day 65; all the animals died by day 65; type: functional, organism-based
Summary of the method: (§1)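 Male B6D2F1 mice dosed daily by gavage with compound in corn oil; vehicle 1 (corn oil) controls run to termination on day 65. Low, mid 1, mid 2 and high dose groups, with dosage increases partway through the study. Organ-to-body weight ratios (×1000) taken at necropsy on day 65, reported as mean ± SD for 4 to 8 animals and as % difference from vehicle.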

Mus musculus [9] = organism: Mus musculus; assay: Fracture incidence in mouse at low dose; 2/8
Mus musculus [10] = organism: Mus musculus; assay: Fracture incidence in mouse at high dose; 4/7
Mus musculus [11] = organism: Mus musculus; assay: Enlarged spleen in Gross pathological observations in mice with hypervitaminosis A at mid dose 2 with gross observations/total number of mice in group; 6/16
Mus musculus [12] = assay: Effect of compound on Spleen to body weight ratios in mice at 0.2 mg/kg/day dose on day 65; dead by day 65; type: functional, organism-based; summary of the method: as §1
Mus musculus [13] = assay: Effect of compound on adrenal to body weight ratios in mice at 0.1 mg/kg/day dose; all the animals died by day 65; type: functional, organism-based
Mus musculus [14] = assay: Total dose of 10% weight loss in mice at 0.05 mg/kg/day; type: functional
Mus musculus [15] = assay: Alopecia observed at 0.01 mg/kg/day dose in mice with hypervitaminosis; 6/8; type: functional, organism-based
Mus musculus [16] = assay: Effect of compound on thymus to body weight ratios in mice at 0.2 mg/kg/day dose; all the animals died by day 65; type: functional, organism-based
Summary of the method: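 Male B6D2F1 mice were dosed daily by gavage in corn oil, with TTNPB given at 0.1–0.8 or 0.01/0.05 mg/kg/day. Thymus-to-body weight ratio (×1000) was taken at necropsy on day 65 against vehicle 1, or on day 25 for the 0.01/0.05 groups against vehicle 2. Mean ± SD of 4–8 animals, reported as % difference from vehicle.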

Mus musculus [17] = assay: Avoiding pressure on limbs at 0.1 mg/kg/day dose in mice hypervitaminosis; 0/16; type: functional, organism-based; conditions: Limb
Mus musculus [18] = assay: Avoiding pressure on limbs at 0.4 mg/kg/day dose in mice with hypervitaminosis; 0/16; type: functional, organism-based; conditions: Limb
Mus musculus [19] = assay: Alopecia observed at 0.2 mg/kg/day dose with hypervitaminosis; 10/16; type: functional, organism-based
Mus musculus [20] = assay: Enlarged lymph in gross pathological observations with hypervitaminosis A at 0.1 mg/kg/day dose with gross observations/total number of animals in group'' 16/16; type: functional, organism-based
Mus musculus [21] = assay: Enlarged lymph in gross pathological observations with hypervitaminosis A in mice at 0.01 mg/kg/day dose with gross observations/total number of animals in group; 6/8; type: functional, organism-based
Mus musculus [22] = assay: Enlarged lymph in gross pathological observations with hypervitaminosis A in mice at 0.05 mg/kg/day dose with gross observations/total number of animals in group; 8/8; type: functional, organism-based
Mus musculus [23] = assay: Enlarged lymph in gross pathological observations with hypervitaminosis A in mice at 0.2 mg/kg/day dose with gross observations/total number of animals in group; 16/16; type: functional, organism-based
Mus musculus [24] = assay: Skin scaling at 0.01 mg/kg/day in mice with hypervitaminosis; 4/8; type: functional, organism-based
Mus musculus [25] = assay: Skin scaling at 0.05 mg/kg/day in mice with hypervitaminosis; 8/8; type: functional, organism-based
Mus musculus [26] = assay: Skin scaling at 0.1 mg/kg/day in mice with hypervitaminosis; 14/16; type: functional, organism-based
[27] = Mortality rate in mice at 0.05 mg/kg/day; type: ADME, organism-based; conditions: mouse, in vivo
Summary of the method: (§2)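 Male B6D2F1 mice given compound daily by gavage in corn oil at the stated dose levels, with corn oil vehicle controls. Deaths counted as animals found dead or sacrificed moribund, with day(s) of death recorded. Heteroarotinoid groups ran to day 65 and low-dose reference groups to day 25.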

Mus musculus [28] = assay: Enlarged spleen in Gross pathological observations with hypervitaminosis A in mice at 0.4 mg/kg/day dose with gross observations/total number of animals in group; 0/16; type: functional, organism-based
Mus musculus [29] = assay: Fracture incidents in mouse at 0.01 mg/kg/day; 1/7
Mus musculus [30] = assay: Average number of fractures per mouse at 0.01 mg/kg/day
Mus musculus [31] = assay: Effect of compound on adrenal to body weight ratios in mice at 0.05 mg/kg/day dose; measured on day 25
Mus musculus [32] = organism: Mus musculus; assay: Alopecia in mice observed at high dose with Hypervitaminosis; 1/16; type: functional, organism-based
Mus musculus [33] = organism: Mus musculus; assay: Avoiding pressure on limbs in mice at mid dose 1 with Hypervitaminosis; 0/16; type: functional, organism-based; conditions: Limb
Mus musculus [34] = organism: Mus musculus; assay: Enlarged lymph in gross pathological observations in mice with hypervitaminosis A at mid dose 2 with gross observations/total number of mice in group; 2/16; type: functional, organism-based
Mus musculus [35] = organism: Mus musculus; assay: Enlarged spleen in Gross pathological observations in mice with hypervitaminosis A at mid dose 1 with gross observations/total number of mice in group; 0/16; type: functional, organism-based
Mus musculus [36] = organism: Mus musculus; assay: Alopecia in mice observed at mid dose 2 with Hypervitaminosis; 3/16; type: functional, organism-based
Mus musculus [37] = organism: Mus musculus; assay: Alopecia in mice observed at high dose with Hypervitaminosis; 4/16; type: functional, organism-based
Mus musculus [38] = organism: Mus musculus; assay: Mortality rate in mice in low dose; type: functional; summary of the method: as §2
Mus musculus [39] = organism: Mus musculus; assay: Mortality rate in mice in mid dose 1; type: functional; summary of the method: as §2
Mus musculus [40] = organism: Mus musculus; assay: Fracture incidence in mouse at high dose; 3/8

In the case of `C/C(=C\c1ccc(C(=O)O)cc1)c1ccc2c(c1)C(C)(C)CCO2`, the Activity (Mus musculus [1]) is reported as “Weak activity”, the Activity (Mus musculus [2]) is reported as 5.46 and the Activity (Mus musculus [3]) is reported as 106.3. For the same compound, the Activity (Mus musculus [4]) was “Weak activity”, the Activity (Mus musculus [5]) was “Weak activity” and the Total dose (Mus musculus [6]) was 147.1 mg/kg. The Total dose (Mus musculus [7]) was 588.4 mg/kg, the Activity (Mus musculus [8]) was “Toxic” and the Activity (Mus musculus [9]) was “Weak activity”. For the same compound, the Activity (Mus musculus [10]) was “Weak activity” and the Activity (Mus musculus [11]) was “Weak activity”.

With `C/C(=C\c1ccc(C(=O)O)cc1)c1ccc2c(c1)C(C)(C)CCC2(C)C` the Activity (Mus musculus [12]) was “Toxic”, the Activity (Mus musculus [13]) was “Toxic” and the Dose (Mus musculus [14]) was 0.4 mg/kg. The Activity (Mus musculus [15]) was “Active”, the Activity (Mus musculus [16]) was “Toxic” and the Activity (Mus musculus [17]) was “inactive”. The Activity (Mus musculus [18]) was “inactive”, the Activity (Mus musculus [19]) was “Weak activity” and the Activity (Mus musculus [20]) was “Active”. The Activity (Mus musculus [21]) was “Active”, the Activity (Mus musculus [22]) was “Active” and the Activity (Mus musculus [23]) was “Active”. For the same compound, the Activity (Mus musculus [24]) was “Weak activity”, the Activity (Mus musculus [25]) was “Active” and the Activity (Mus musculus [26]) was “Active”. For the same compound, the Mortality [27] was 3 day of death, the Activity (Mus musculus [28]) was “inactive” and the Activity (Mus musculus [29]) was “inactive”. For the same compound, the Activity (Mus musculus [30]) was 0.1 and the Activity (Mus musculus [31]) was “Toxic”.

For `CC(/C=C/C=C(\C)c1ccc2c(c1)C(C)(C)CCS2)=C\C(=O)O`, the Activity (Mus musculus [32]) was “inactive”, the Activity (Mus musculus [33]) was “inactive” and the Activity (Mus musculus [34]) was “inactive”. The Activity (Mus musculus [35]) was “inactive”.

In the case of `CC(/C=C/C=C(\C)c1ccc2c(c1)C(C)(C)CCO2)=C\C(=O)O`, the Activity (Mus musculus [36]) is reported as “inactive”, the Activity (Mus musculus [37]) is reported as “Weak activity” and the Mortality (Mus musculus [38]) is reported as 0 day of death. For the same compound, the Mortality (Mus musculus [39]) was 0 day of death and the Activity (Mus musculus [40]) was “Weak activity”.
